Rows were chosen to be rich in hits. Some 3.2% of all compounds tested hit in one or more screens of this group.
TRPML3 ag: human TRPML3 channel agonists, primary screen, cell-based, HEK293 TRPML3-YFP, Fluo-8 calcium fluorescence, 3 µM; actives 0.29% (n = 220,000); activation, % at 3 µM; Mucolipin-3 (Homo sapiens), Q8TDD5; 100% = the carbachol control signal;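 active = activation above its plate's cutoff, the mean activation of the plate's test wells plus 3 SD, cut at about 12% in these data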
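Test system: HEK293 cells stably carrying human TRPML3-YFP; Doses: single dose, 3 µM final nominal compound, 0.3% DMSO final; Schedule: dye loading 1 h 37 °C then 30 min ambient, 125 s read; Technique: Fluo-8 calcium fluorescence; Benchmarks: high control carbachol 87 µM, low control DMSO.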
OX1R antag-1: antagonists of human orexin 1 receptor (OX1R). Orexin/Hypocretin receptor type 1 (Homo sapiens), O43613. OX1R-expressing cells, FRET antagonist read-out. inhibition, % at 6.6 µM. actives 1.8% (n = 330,000); in the data active = inhibition mostly above about 38%, no sharp cut-off; inactive = mostly below about 40%
CHO parental Ca: ATP-evoked calcium signal inhibitors, parental CHO, primary screen, counter-screen for OX1R antagonist project, cell-based, fluorescence, Fluo-8 calcium dye | parental CHO-K1, ATP-induced calcium, Fluo-8 fluorescence | inhibition, % at 5.6 µM | actives 0.63% (n = 330,000) | AID 463079, 2010;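 active = inhibition above that plate's mean sample inhibition plus 3 SD, cut at about 26% in these data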
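Test system: untransfected parental CHO cell line; also added: ATP stimulus; dosing: 5.6 µM, single dose; signal: calcium-sensitive Fluo-8 fluorescence; measure: percent inhibition of ATP-evoked calcium rise, normalized to controls; benchmarks: low control ATP plus DMSO, high control DMSO only; replication: one well per compound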
OX1R antag-2: OX1R (HCRTR1) antagonists, primary screen, fluorescence, CHO/OX1R cells, Fluo-8 calcium, orexin A. Orexin/Hypocretin receptor type 1 (Homo sapiens), O43613. AID 434989, 2010. actives 0.43% (n = 330,000). Fluo-8 calcium fluorescence. inhibition, % at 5 µM;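 active = inhibition above its plate's threshold, mean inhibition of all tested compounds on the plate plus 3 SD, cut at about 37% in these data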
GPR7 antag: GPR7 receptor antagonists, primary screen, cell-based, fluorescence, single concentration. GPR7-expressing cells, fluorescence antagonist assay. inhibition, % at 4.4 µM. actives 1.1% (n = 290,000). AID 1861, 2009; in the data active = inhibition above about 16%, passing the limit was not always enough;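 also: cells stimulated with the agonist NPW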
Target sequence (P48145 whole entry, looked up): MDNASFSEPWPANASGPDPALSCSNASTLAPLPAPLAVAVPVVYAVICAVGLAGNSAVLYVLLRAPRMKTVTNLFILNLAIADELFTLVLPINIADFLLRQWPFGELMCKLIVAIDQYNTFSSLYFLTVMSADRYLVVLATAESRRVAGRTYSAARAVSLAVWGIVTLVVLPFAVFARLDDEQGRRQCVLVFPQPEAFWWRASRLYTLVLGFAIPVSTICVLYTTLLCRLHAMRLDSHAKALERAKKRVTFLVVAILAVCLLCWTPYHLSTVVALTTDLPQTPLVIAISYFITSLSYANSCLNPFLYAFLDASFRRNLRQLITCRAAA
TRPN1 ag: zebrafish TRPN1 channel agonists, primary screen, cell-based, HEK293, calcium fluorescence; AID 1424, 2008; transient receptor potential cation channel N1 (TRPN1/NompC), Danio rerio; HEK293 zebrafish TRPN1-YFP, Fluo-8 calcium fluorescence; 100% = response to 87 µM carbachol; actives 0.18% (n = 220,000); activation, % at 3 µM;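 active = activation above its plate's cutoff, the mean activation of test wells on that plate plus 3 SD, cut at about 19% in these data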
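System: zebrafish TRPN1-YFP in HEK293 cells / Dosing: 3 µM single point / Timing: dye loading 1 h at 37 °C, then 30 min room temperature / Signal: Fluo-8 calcium fluorescence, excitation 470-495 nm, emission 515-575 nm / Read-out basis: percent activation from peak over basal fluorescence ratio, control-normalized / Control set: high carbachol 87 µM, low DMSO alone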
Hits are given with their value; . = inactive; / = no result shown.

SMILES	TRPML3 ag	OX1R antag-1	CHO parental Ca	OX1R antag-2	GPR7 antag	TRPN1 ag
O=C(COC(=O)c1ccccc1[N+](=O)[O-])c1ccc(C2CCCCC2)cc1	.	.	47.0	.	.	.
COCCOc1nc2c(c(=O)n(C)c(=O)n2C)n1Cc1cccc(OC)c1	.	.	45	.	.	.
CC(=O)Nc1ccc(NC(=O)Nc2ccc3c(c2)N(C)C(=O)CS3)cc1	.	.	.	.	.	.
Cn1c(SCC(=O)N2c3ccccc3CCc3ccccc32)nnc1-c1ccc(O)cc1	.	.	.	.	.	.
CC(NC(=O)CSc1nnc(-c2cc3cc(Cl)ccc3o2)n1C)c1ccccc1 (centres undefined)	.	54	.	.	.	.
O=C(NNC(=O)c1ccccc1C(=O)O)c1ccc(O)cc1	.	.	.	.	.	.
CC(NC(=O)c1c(O)c2ccccc2n(C)c1=O)c1ccccc1 (centres undefined)	/	.	.	.	.	/
CCn1c(O)c(/C=C2\C=NN=C2c2ccccc2)sc1=S	.	.	.	.	.	.
O=C(O)c1ccc(N2C(=O)/C(=C/C=C/c3ccccc3)SC2=S)cc1	.	.	.	.	.	.
O=C(O)Cn1c(SCCOc2ccccc2F)nc2ccccc21	.	.	.	.	.	.
O=C(NCCc1ccccc1)/C(=C\c1cccc([N+](=O)[O-])c1)NC(=O)c1ccco1	/	53	.	.	.	/
Cc1ccc(NS(=O)(=O)c2ccc3c(c2)CCN3C(=O)CCC(=O)O)cc1Cl	/	.	.	.	.	/
O=C(N/N=C/c1ccc([N+](=O)[O-])s1)c1ccncc1	.	72	.	.	.	.
COc1cccc(CNC(=O)c2cc3oc4ccccc4c3n2C)c1OC	.	.	.	.	.	.
CCN(CC)S(=O)(=O)c1cccc(C(=O)N/N=C/c2ccccc2OCC(=O)O)c1	.	.	.	.	.	.
O=C(CSc1ccc(-c2cccs2)nn1)NCc1ccccc1Cl	.	70	.	.	.	.
O=C(COC(=O)CCC(=O)c1cccs1)NC(=O)c1ccc(OC(F)F)cc1	.	.	.	.	.	.
O=C(NCCN1C(=O)S/C(=C/c2cccnc2)C1=O)C1CC(=O)N(Cc2ccccc2)C1 (centres undefined)	.	53.1	.	.	.	.
CCOC(=O)c1oc2ccc(S(=O)(=O)n3nc(-c4ccccc4)cc3N)cc2c1C	.	.	32.3	.	.	.
O=Cc1ccc(-c2ccc(F)cc2)o1	.	.	.	.	.	.
O=C(Nc1nnc(-c2ccccc2)o1)c1nc2ccccc2s1	/	.	27.8	.	/	/
O=C(Nc1ccc(F)cc1F)Nc1csc2ccccc12	.	.	.	.	.	.
COc1ccc(-c2cc(=O)c3ccccc3o2)cc1	/	67	.	.	/	/
COc1ccc(-c2noc(-c3ccccc3C(=O)Nc3cccnc3)n2)cc1	.	.	.	.	13.8	.
Cc1cccc([C@@H]2[C@@H]3C(=O)N(Cc4ccccc4)C(=O)[C@@H]3[C@]3(Cc4ccccc4)C(=O)N(c4ccc(C(F)(F)F)cc4)C(=O)N23)c1	/	.	.	.	/	/
SMILES	TRPML3 ag	OX1R antag-1	CHO parental Ca	OX1R antag-2	GPR7 antag	TRPN1 ag
O=C(Nc1ccc2nc(-c3ccco3)c(-c3ccco3)nc2c1)NC1CC1	.	/	/	/	.	.
O=C(CSc1nc2ccccc2c(=O)n1NC(=O)Cc1ccccc1)NCc1ccccc1	.	46	.	.	.	.
Cc1ccc(C(C)C)c(OCc2nn(CC(=O)c3ccc(Cl)cc3)c3[n+]2CCCCC3)c1	.	.	.	.	38	.
CCOC(=O)N1CCN(c2nc(-c3cccs3)nc3ccccc23)CC1	/	74.5	.	.	.	/
CCn1c(=O)c(C(=O)NNC(=O)c2cccc(Cl)c2)c(O)c2ccccc21	/	.	95	98	.	/
CN1CCN(S(=O)(=O)c2cccc(C(=O)N(c3ccccn3)C3CCCCC3)c2)CC1	.	.	.	.	.	.
Cc1cc2nc3c(=O)n(CCc4ccccc4)c(=O)[nH]c3nc2cc1N	.	.	.	.	.	51.0
COc1ccc(C(=O)[C@@H]2CC[C@](C)(C(=O)O)C2(C)C)cc1	/	.	.	.	/	/
COc1cccc(CN2CCN(C(=S)NCc3ccc(Cl)cc3)CC2)c1	.	.	.	.	.	.
CN=c1c([N+](=O)[O-])nn(-c2ccc3c(c2)OCCO3)n1O	.	62	.	.	.	.
CN(C)c1ccc(N2C(=NC(=O)CC3CCCCC3)SC3CS(=O)(=O)CC32)cc1 (centres undefined)	/	.	.	.	.	/
Cc1[nH]cnc1C(=O)N/N=C/c1ccc([N+](=O)[O-])s1	/	71	.	.	.	/
CCn1c(SCc2ccccc2)nc2c1c(=O)[nH]c(=O)n2C	/	.	.	.	.	/
C=CC(COCc1ccccc1)N(C(=O)OC(C)(C)C)S(=O)(=O)c1ccccc1Br (centres undefined)	/	.	.	.	/	/
CC(C)OCCCNc1nc(-c2ccccc2)nc2ccccc12	/	51	.	.	.	/
Cc1ccccc1OCCN1C(=O)C(=O)c2cccc(C)c21	.	.	.	.	21	.
Clc1ccccc1OCCn1cnc2ccccc21	.	.	.	.	.	.
O=C(NCCN1CCN(C(=O)c2ccc(F)cc2)CC1)c1ccc(F)cc1	/	.	.	.	.	/
CCOc1ccc2[nH]c(C(=O)N/N=C/c3ccccc3OC)cc2c1	/	.	.	.	.	/
COc1ccc(NC(=O)c2ccc([N+](=O)[O-])o2)cc1	/	49	.	.	.	/
COc1ccc(C(=O)NCC(=O)NCC(=O)OCc2ccc(Br)cc2)cc1	.	.	.	.	.	.
O=[N+]([O-])c1nn(-c2ccccc2)n(O)c1=NC1CCN(Cc2ccccc2)CC1	.	46	.	.	.	.
Oc1ccccc1-c1nc(NCc2ccco2)c2ccccc2n1	.	40	.	.	.	.
O=C(CSc1ccc2nnc(CCNC(=O)c3ccc(F)cc3)n2n1)NCC1CCCO1 (centres undefined)	/	.	.	.	.	/
COc1cccc2cc(C(=O)CS(=O)(=O)c3ccc(Cl)cc3)c(=O)oc12	/	43	.	.	.	/
O=C(CCOc1ccccc1F)N1CCN(c2ccccc2O)CC1	.	.	.	.	.	.
CCCCCCCCC(=O)NNC(=O)c1c(O)c2ccccc2n(CCC)c1=O	.	.	34	.	.	.
O=C(O)c1cc(Cl)ccc1-c1ccc(/C=C/c2cc(C(F)(F)F)[nH]c(=O)n2)o1	13.0	.	.	.	.	29.1
